Experimental data taken from ChEMBL document CHEMBL4765319, “Identification of a new series of flavopiridol-like structures as kinase inhibitors with high cytotoxic potency” (Eur J Med Chem, 2020).
One block for each molecule: values may come before it.

Tests used:
SK-OV-3 = assay: Antiproliferative activity against human SKOV3 cells assessed as reduction in cell viability incubated for 72 hrs by CellTiter-Blue fluorescence assay; conditions: SK-OV-3, 72 h
CDK9/cyclin T1 = CDK9/cyclin T1 (Homo sapiens, UniProt P50750); assay: Inhibition of human CDK9/cyclin T in presence of ATP by ADP-glo luminescent assay; type: protein-complex assay
Outline: (§1)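 Human kinases tested over roughly 0.0003–10 μM by ADP-Glo luminescence with 10 μM ATP, in duplicate. IC50 is taken from dose-response curves.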

PC-3 = assay: Antiproliferative activity against human PC-3 cells assessed as reduction in cell viability incubated for 72 hrs by CellTiter-Blue fluorescence assay; conditions: PC-3, 72 h
Sus scrofa [1] = species: Sus scrofa; assay: Inhibition of porcine CK1delta/epsilon assessed as residual activity at 10 uM in presence of ATP by ADP-glo luminescent assay relative to control
[2] = molecular target: T1, Cyclin-dependent kinase 5/CDK5 activator 1 (Homo sapiens) (UniProt Q00535+Q15078); assay: Inhibition of human CDK5/p25 assessed as residual activity at 10 uM in presence of ATP by ADP-glo luminescent assay relative to control; type: protein-complex assay
Outline: (§2)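 Human kinases assayed by ADP-Glo luminescence with 10 μM ATP, compound at 10 or 1 μM. Activity is expressed as % of maximal activity relative to a DMSO control, mean n = 2.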

[3] = molecular target: T2, CDK9/cyclin T1 (Homo sapiens) (UniProt O60563+P50750); assay: Inhibition of human CDK9/cyclin T assessed as residual activity at 1 uM in presence of ATP by ADP-glo luminescent assay relative to control; type: protein-complex assay
Outline: as §2

Sus scrofa [4] = species: Sus scrofa; assay: Inhibition of porcine GSK3alpha/beta assessed as residual activity at 1 uM in presence of ATP by ADP-glo luminescent assay relative to control
Outline: (§3)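 Porcine brain GSK3α/β, native and affinity-purified. Assayed by ADP-Glo luminescence with 10 μM ATP and 0.010 μg/μl GS-1 peptide substrate. Buffer A: 10 mM MgCl2, 1 mM EGTA, 1 mM DTT, 25 mM Tris-HCl pH 7.5, 50 μg/ml heparin. Compound tested at 10 or 1 μM. Result is % of maximal activity versus DMSO control, mean of n = 2.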

[5] = molecular target: T3, CDK2/Cyclin A2 (Homo sapiens) (UniProt P24941+P20248); assay: Inhibition of human CDK2/cyclin A assessed as residual activity at 1 uM in presence of ATP by ADP-glo luminescent assay relative to control; type: protein-complex assay
Outline: as §2

[6] = molecular target: T2, CDK9/cyclin T1 (Homo sapiens); assay: Inhibition of human CDK9/cyclin T assessed as residual activity at 10 uM in presence of ATP by ADP-glo luminescent assay relative to control; type: protein-complex assay
Outline: as §2

Leishmania major [7] = assay: Inhibition of Leishmania major CK1 assessed as residual activity at 10 uM in presence of ATP by ADP-glo luminescent assay relative to control
[8] = molecular target: T4, Glycogen synthase kinase-3 beta (Homo sapiens, UniProt P49841); assay: Inhibition of human GSK3beta assessed as residual activity at 1 uM in presence of ATP by ADP-glo luminescent assay relative to control
Outline: as §2
Target sequence in this assay (P49841 whole entry, looked up): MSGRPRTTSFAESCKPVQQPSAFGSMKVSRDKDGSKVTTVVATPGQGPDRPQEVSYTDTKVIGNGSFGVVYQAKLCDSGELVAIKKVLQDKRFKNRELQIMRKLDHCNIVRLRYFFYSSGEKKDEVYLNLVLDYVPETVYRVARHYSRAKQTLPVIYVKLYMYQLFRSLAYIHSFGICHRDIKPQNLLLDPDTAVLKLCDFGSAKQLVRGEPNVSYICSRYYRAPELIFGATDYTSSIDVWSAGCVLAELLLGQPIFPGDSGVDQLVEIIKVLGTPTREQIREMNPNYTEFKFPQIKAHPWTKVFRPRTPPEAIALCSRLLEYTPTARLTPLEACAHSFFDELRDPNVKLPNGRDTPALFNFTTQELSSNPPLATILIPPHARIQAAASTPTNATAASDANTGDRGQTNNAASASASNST

Leishmania major [9] = assay: Inhibition of Leishmania major CK1 assessed as residual activity at 1 uM in presence of ATP by ADP-glo luminescent assay relative to control
[10] = molecular target: T3, CDK2/Cyclin A2 (Homo sapiens); assay: Inhibition of human CDK2/cyclin A assessed as residual activity at 10 uM in presence of ATP by ADP-glo luminescent assay relative to control; type: protein-complex assay
Outline: as §2

Plasmodium falciparum [11] = assay: Inhibition of Plasmodium falciparum GSK3 assessed as residual activity at 1 uM in presence of ATP by ADP-glo luminescent assay relative to control
Outline: (§4)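 Recombinant P. falciparum GSK3, bacterially expressed, in buffer A (10 mM MgCl2, 1 mM EGTA, 1 mM DTT, 25 mM Tris-HCl pH 7.5, 50 μg/ml heparin). Substrate 0.010 μg/μl GS-1 peptide, 10 μM ATP, ADP-Glo luminescence. Compound at 10 or 1 μM; % residual activity vs DMSO control, mean n = 2.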

MIA PaCa-2 = assay: Antiproliferative activity against human MIA PaCa-2 cells assessed as reduction in cell viability incubated for 72 hrs by CellTiter-Blue fluorescence assay; conditions: MIA PaCa-2, 72 h
[12] = molecular target: Cyclin-dependent kinase 5/CDK5 activator 1 (Homo sapiens, UniProt Q00535); assay: Inhibition of human CDK5/p25 in presence of ATP by ADP-glo luminescent assay; type: protein-complex assay
Outline: as §1

[13] = molecular target: T4, Glycogen synthase kinase-3 beta; assay: Inhibition of human GSK3beta in presence of ATP by ADP-glo luminescent assay
Outline: as §1
Target sequence in this assay (P49841 whole entry): as the sequence (P49841 whole entry, looked up) above

NCI-N87 = assay: Antiproliferative activity against human NCI-N87 cells assessed as reduction in cell viability incubated for 72 hrs by CellTiter-Blue fluorescence assay; conditions: NCI-N87, 72 h
Sus scrofa [14] = species: Sus scrofa; assay: Inhibition of porcine CK1delta/epsilon assessed as residual activity at 1 uM in presence of ATP by ADP-glo luminescent assay relative to control
Sus scrofa [15] = species: Sus scrofa; assay: Inhibition of porcine GSK3alpha/beta assessed as residual activity at 10 uM in presence of ATP by ADP-glo luminescent assay relative to control
Outline: as §3

K562 = assay: Antiproliferative activity against human K562 cells assessed as reduction in cell viability incubated for 72 hrs by CellTiter-Blue resazurin fluorescence assay; conditions: K562, 72 h
CDK2/Cyclin A2 = CDK2/Cyclin A2 (Homo sapiens, UniProt P24941); assay: Inhibition of human CDK2/cyclin A in presence of ATP by ADP-glo luminescent assay; type: protein-complex assay
Outline: as §1

[16] = molecular target: T4, Glycogen synthase kinase-3 beta; assay: Inhibition of human GSK3beta assessed as residual activity at 10 uM in presence of ATP by ADP-glo luminescent assay relative to control
Outline: as §2
Target sequence in this assay (P49841 whole entry, looked up): as above

Plasmodium falciparum [17] = assay: Inhibition of Plasmodium falciparum GSK3 assessed as residual activity at 10 uM in presence of ATP by ADP-glo luminescent assay relative to control
Outline: as §4

[18] = molecular target: T1, Cyclin-dependent kinase 5/CDK5 activator 1 (Homo sapiens); assay: Inhibition of human CDK5/p25 assessed as residual activity at 1 uM in presence of ATP by ADP-glo luminescent assay relative to control; type: protein-complex assay
Outline: as §2

SK-BR-3 = assay: Antiproliferative activity against human SK-BR-3 cells assessed as reduction in cell viability incubated for 72 hrs by CellTiter-Blue fluorescence assay; conditions: SK-BR-3, 72 h
HCT-116 = assay: Antiproliferative activity against human HCT-116 cells assessed as reduction in cell viability incubated for 72 hrs by CellTiter-Blue fluorescence assay; conditions: HCT-116, 72 h

T1 sequence (Q00535 whole entry): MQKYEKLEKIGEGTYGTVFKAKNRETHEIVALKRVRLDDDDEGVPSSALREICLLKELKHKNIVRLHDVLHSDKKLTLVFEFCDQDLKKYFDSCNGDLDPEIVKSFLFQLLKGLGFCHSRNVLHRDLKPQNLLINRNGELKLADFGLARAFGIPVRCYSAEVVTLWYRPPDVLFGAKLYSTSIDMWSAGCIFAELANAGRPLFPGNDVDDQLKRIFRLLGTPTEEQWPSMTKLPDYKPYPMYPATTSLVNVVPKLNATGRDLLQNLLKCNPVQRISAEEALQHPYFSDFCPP
T1 sequence (Q15078 99-307 partner limits assumed): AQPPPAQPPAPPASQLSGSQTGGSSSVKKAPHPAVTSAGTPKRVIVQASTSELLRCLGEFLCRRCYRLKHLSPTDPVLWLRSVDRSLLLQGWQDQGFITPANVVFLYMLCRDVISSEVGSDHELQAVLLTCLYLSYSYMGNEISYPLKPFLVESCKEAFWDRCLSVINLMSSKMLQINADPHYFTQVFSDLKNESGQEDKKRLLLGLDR
Sequence of Cyclin-dependent kinase 5/CDK5 activator 1 (Q00535 whole entry): as the sequence (Q00535 whole entry) above
Sequence of Cyclin-dependent kinase 5/CDK5 activator 1 (Q15078 whole entry, further chain): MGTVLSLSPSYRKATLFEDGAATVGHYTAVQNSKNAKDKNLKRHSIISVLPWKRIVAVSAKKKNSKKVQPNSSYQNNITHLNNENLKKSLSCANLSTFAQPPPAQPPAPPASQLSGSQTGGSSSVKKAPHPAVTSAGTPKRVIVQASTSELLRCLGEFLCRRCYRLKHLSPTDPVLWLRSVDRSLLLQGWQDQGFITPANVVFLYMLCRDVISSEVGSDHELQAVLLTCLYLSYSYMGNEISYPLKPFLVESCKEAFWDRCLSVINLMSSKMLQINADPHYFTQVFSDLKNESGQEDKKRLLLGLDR
Sequence of CDK9/cyclin T1 (O60563 whole entry): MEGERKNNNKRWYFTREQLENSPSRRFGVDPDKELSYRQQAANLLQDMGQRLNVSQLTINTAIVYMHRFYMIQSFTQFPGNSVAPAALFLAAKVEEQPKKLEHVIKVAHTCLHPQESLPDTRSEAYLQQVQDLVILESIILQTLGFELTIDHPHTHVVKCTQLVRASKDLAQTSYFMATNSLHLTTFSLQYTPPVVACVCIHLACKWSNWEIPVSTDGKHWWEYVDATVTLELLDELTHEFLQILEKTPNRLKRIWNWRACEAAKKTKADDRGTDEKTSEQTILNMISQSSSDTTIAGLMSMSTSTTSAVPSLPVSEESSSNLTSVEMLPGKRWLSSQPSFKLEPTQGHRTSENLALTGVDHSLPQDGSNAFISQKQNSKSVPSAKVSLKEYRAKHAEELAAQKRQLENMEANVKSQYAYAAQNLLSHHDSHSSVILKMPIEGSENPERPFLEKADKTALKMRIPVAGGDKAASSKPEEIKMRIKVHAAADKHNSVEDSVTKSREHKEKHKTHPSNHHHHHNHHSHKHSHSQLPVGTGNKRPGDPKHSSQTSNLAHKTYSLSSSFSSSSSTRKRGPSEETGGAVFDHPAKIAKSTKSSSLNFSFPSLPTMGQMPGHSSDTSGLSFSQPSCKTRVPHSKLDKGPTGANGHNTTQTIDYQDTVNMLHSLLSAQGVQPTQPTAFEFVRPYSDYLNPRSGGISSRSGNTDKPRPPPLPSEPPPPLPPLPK
Sequence of CDK9/cyclin T1 (P50750 whole entry): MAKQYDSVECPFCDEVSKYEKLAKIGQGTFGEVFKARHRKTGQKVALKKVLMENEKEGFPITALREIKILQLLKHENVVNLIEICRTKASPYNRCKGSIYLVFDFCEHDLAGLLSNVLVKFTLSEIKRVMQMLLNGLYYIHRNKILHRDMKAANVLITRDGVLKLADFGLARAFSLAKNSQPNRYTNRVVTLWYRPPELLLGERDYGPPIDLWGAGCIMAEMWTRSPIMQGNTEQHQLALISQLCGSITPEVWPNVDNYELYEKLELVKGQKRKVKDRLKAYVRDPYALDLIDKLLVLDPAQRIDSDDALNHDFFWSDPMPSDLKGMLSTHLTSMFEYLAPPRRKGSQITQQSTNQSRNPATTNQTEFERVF

IC50 (CDK9/cyclin T1): 14 nM
IC50 (PC-3): 276 nM
Activity (Sus scrofa [1]): 41%
Activity [2]: 26%
Activity [3]: -2%
IC50 (SK-OV-3): 344 nM
Activity (Sus scrofa [4]): 41%
Activity [5]: 51%
Activity [6]: -4%
Activity (Leishmania major [7]): 57%
Activity [8]: 31%
Activity (Leishmania major [9]): 68%
Activity [10]: 25%
Activity (Plasmodium falciparum [11]): 80%
IC50 (MIA PaCa-2): 361 nM
IC50 [12]: 284 nM
IC50 [13]: 160 nM
Activity (Sus scrofa [14]): 83%
Activity (Sus scrofa [15]): 8%
IC50 (K562): 345 nM
IC50 (CDK2/Cyclin A2): 349 nM
Activity [16]: -3%
Activity (Plasmodium falciparum [17]): 79%
Activity [18]: 41%
IC50 (SK-BR-3): 249 nM
IC50 (HCT-116): 219 nM
SMILES: CN1CC=C(c2c(O)cc(O)c3c(=O)cc(-c4ccc(Sc5nc6ccccc6n5C)cc4)oc23)CC1
IC50 (NCI-N87): 391 nM

IC50 (SK-OV-3): > 10000 nM
SMILES: CC(=O)OC[C@@H]1O[C@@H](Sc2ccc(-c3cc(=O)c4c(O)cc(O)c(C5=CCN(C)CC5)c4o3)cc2)[C@@H](OC(C)=O)[C@H](OC(C)=O)[C@H]1OC(C)=O

Activity (Sus scrofa [1]): 78%
Activity [2]: 13%
Activity [3]: 5%
IC50 (SK-OV-3): 220 nM
Activity (Sus scrofa [4]): 70%
Activity [5]: 26%
Activity [6]: 1%
Activity (Leishmania major [7]): 61%
Activity [8]: 50%
Activity (Leishmania major [9]): > 100%
Activity [10]: 11%
Activity (Plasmodium falciparum [11]): > 100%
IC50 (MIA PaCa-2): 320 nM
Activity (Sus scrofa [14]): > 100%
Activity (Sus scrofa [15]): 16%
IC50 (K562): 125 nM
Activity [16]: 10%
Activity (Plasmodium falciparum [17]): 70%
Activity [18]: 36%
IC50 (SK-BR-3): 75 nM
SMILES: CN1CC[C@H](c2c(O)cc(O)c3c(=O)cc(-c4ccccc4Cl)oc23)[C@H](O)C1 [ALVOCIDIB]
IC50 (NCI-N87): 111 nM

IC50 (SK-OV-3): 1200 nM
SMILES: COc1ccc2[nH]c(Sc3ccc(-c4cc(=O)c5c(O)cc(O)c(C6=CCN(C)CC6)c5o4)cc3)nc2c1

Second part, the molecule before the results:

SMILES: CN1CC=C(c2c(O)cc(O)c3c(=O)cc(-c4ccc(Sc5ccc(C(=O)NO)cn5)cc4)oc23)CC1
IC50 (SK-OV-3): > 10000 nM

SMILES: CN1CC=C(c2c(O)cc(O)c3c(=O)cc(-c4ccc(S[C@@H]5O[C@@H](CO)C(O)C(O)[C@@H]5O)cc4)oc23)CC1 (single isomer, unassigned)
IC50 (SK-OV-3): > 10000 nM

SMILES: CN1CC=C(c2c(O)cc(O)c3c(=O)cc(-c4ccc(Sc5ncccn5)cc4)oc23)CC1
IC50 (SK-OV-3): > 10000 nM

SMILES: CN1CC=C(c2c(O)cc(O)c3c(=O)cc(-c4ccc(Sc5nc6ccccc6[nH]5)cc4)oc23)CC1
IC50 (CDK9/cyclin T1): 8 nM
IC50 (PC-3): 742 nM
Activity (Sus scrofa [1]): 69%
Activity [2]: 4%
Activity [3]: 8%
IC50 (SK-OV-3): 595 nM
Activity (Sus scrofa [4]): 36%
Activity [5]: 35%
Activity [6]: 10%
Activity (Leishmania major [7]): 40%
Activity [8]: 6%
Activity (Leishmania major [9]): 99%
Activity [10]: 5%
Activity (Plasmodium falciparum [11]): 85%
IC50 (MIA PaCa-2): 852 nM
IC50 [12]: 121 nM
IC50 [13]: 117 nM
IC50 (NCI-N87): 183 nM
Activity (Sus scrofa [14]): 91%
Activity (Sus scrofa [15]): 11%
IC50 (K562): 194 nM
IC50 (CDK2/Cyclin A2): 162 nM
Activity [16]: -8%
Activity (Plasmodium falciparum [17]): 54%
Activity [18]: 14%
IC50 (SK-BR-3): 254 nM
IC50 (HCT-116): 293 nM

SMILES: CC(=O)OC[C@@H]1O[C@@H](Sc2ccc(-c3cc(=O)c4c(O)cc(O)c(C5=CCN(C)CC5)c4o3)c(Cl)c2)[C@@H](OC(C)=O)C(OC(C)=O)C1OC(C)=O (single isomer, unassigned)
IC50 (SK-OV-3): 2330 nM

SMILES: CC(=O)N[C@H](CSc1ccc(-c2cc(=O)c3c(O)cc(O)c(C4=CCN(C)CC4)c3o2)cc1)C(=O)O
IC50 (SK-OV-3): > 10000 nM

SMILES: COC(=O)[C@H](CO)NC(=O)[C@H](CSc1ccc(-c2cc(=O)c3c(O)cc(O)c(C4=CCN(C)CC4)c3o2)cc1)NC(=O)OCc1ccccc1
IC50 (SK-OV-3): 4300 nM
